Series [1] concerns Mesenchymal stem cell. Kind of series: Induction of neuronal differentiation in Fisher rat mesenchymal stem cells assessed as change in cell morphology at 20 uM after 2 days. In kind it is functional, cell-based. An outline of the steps:
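Bone marrow MSCs treated at 20 μM for 2 days. Morphology inspected by immunocytochemistry with anti-β-III tubulin and DAPI staining.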

Series [2] has as its system Mesenchymal stem cell. Kind of series: Induction of neuronal differentiation in Fisher rat mesenchymal stem cells assessed as induction of Sizn1 gene expression after 2 days by quantitative PCR. In kind it is functional, cell-based. An outline of the steps:
(§1)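 MSCs incubated at 10 and 20 μM for 2 days beside a DMSO control. mRNA levels measured by quantitative PCR, three independent runs.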

For series [3], the system named is Mesenchymal stem cell. Kind of series: Induction of neuronal differentiation in Fisher rat mesenchymal stem cells assessed as change in acetylcholine-induced membrane potential at 20 uM after 2 days by FLIPR. The series is classed as functional, cell-based. An outline of the steps: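 Rat MSCs preincubated with 20 μM for 48 h. Membrane potential read with a FLIPR membrane potential dye kit after addition of 10 μM acetylcholine, with untreated cells as reference.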

The test system of series [4] is PC-12. As to the kind of experiment: Induction of neurite outgrowth in rat PC12 cells after 48 hrs. The series is classed as functional, cell-based.
For series [5], the system named is PC-12. Kind of series: Induction of neuronal differentiation in rat PC12 cells assessed as increase in neuron specific enolase expression after 48 hrs. The series is classed as functional, cell-based.
The test system of series [6] is PC-12. Kind of series: Induction of neuronal differentiation in rat PC12 cells assessed as increase in beta-3 tubulin expression after 48 hrs. The series is classed as functional, cell-based.
Series [7] can be described thus: Toxicity in Fisher rat mesenchymal stem cells at 20 uM after 2 days. In kind it is cell-based. The note with it: mesenchymal stem cell, 48 h.
For series [8], the system named is Mesenchymal stem cell. Kind of series: Induction of neuronal differentiation in Fisher rat mesenchymal stem cells assessed as increase in beta-3 tubulin expression after 2 days. In kind it is functional, cell-based. An outline of the steps: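 Rat bone marrow MSCs given 20 μM for 2 days, with 50 ng/mL NGF as comparator. β-III tubulin detected by Western blot and by immunocytochemistry with anti-β-III tubulin plus DAPI counterstain. More than three independent repeats.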

Series [9] has as its system Mesenchymal stem cell. As to the kind of experiment: Induction of neuronal differentiation in Fisher rat mesenchymal stem cells assessed as increase in neuron specific enolase expression after 2 days. The series is classed as functional, cell-based. The essentials:
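Rat bone marrow MSCs treated over a time course. Neuron-specific enolase protein followed alongside β-III tubulin. More than three independent experiments.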

Series [10] is described as follows: Induction of neuronal differentiation in Fisher rat mesenchymal stem cells at 20 uM after 2 days by Nissl staining. In kind it is functional, Mesenchymal stem cell. An outline of the steps:
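Bone marrow MSCs held at 20 μM for 2 days, then Nissl stained. Differentiation estimated by counting cells. Each experiment repeated independently more than three times.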

Series [11] relates to Mesenchymal stem cell. Kind of series: Induction of astroglial differentiation in Fisher rat mesenchymal stem cells assessed as GFAP level at 20 uM after 2 days by Western blot. The series is classed as functional, cell-based. An outline of the steps:
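Rat bone marrow MSCs exposed to 20 μM for 48 h. GFAP, the astroglial marker, detected by Western blot.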
For orientation: Immunoblotting shows a protein as a band on a membrane.

In series [12] the test system is Mesenchymal stem cell. As to the kind of experiment: Induction of neuronal differentiation in Fisher rat mesenchymal stem cells assessed as induction of potassium current at 20 uM after 2 days by patch clamp method. In kind it is functional, cell-based. The essentials:
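Rat MSCs treated at 20 μM for 2 days. Whole-cell patch clamp records membrane K+ current under voltage pulses from -30 to 90 mV.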
A general note: In patch-clamp work, channel activity is measured electrically.

Series [13] deals with Mesenchymal stem cell. Kind of series: Induction of neuronal differentiation in Fisher rat mesenchymal stem cells assessed as induction of Chrna2 gene expression by DNA microarray. In kind it is functional, cell-based.
Series [14] relates to Mesenchymal stem cell. As to the kind of experiment: Induction of neuronal differentiation in Fisher rat mesenchymal stem cells assessed as induction of Chrnb2 gene expression by DNA microarray. The series is classed as functional, cell-based.
For series [15], the system named is Mesenchymal stem cell. As to the kind of experiment: Induction of neuronal differentiation in Fisher rat mesenchymal stem cells assessed as induction of Chrm4 gene expression by DNA microarray. The series is classed as functional, cell-based.
Series [16] deals with Mesenchymal stem cell. Kind of series: Induction of neuronal differentiation in Fisher rat mesenchymal stem cells assessed as induction of cholinergic receptor gene expression after 2 days by quantitative PCR. The series is classed as functional, cell-based. An outline of the steps: as §1
The test system of series [17] is Mesenchymal stem cell. As to the kind of experiment: Induction of neuronal differentiation in Fisher rat mesenchymal stem cells assessed as induction of Fbxo2 gene expression after 2 days by quantitative PCR. In kind it is functional, cell-based. An outline of the steps: as §1

SMILES strings stand for the structures. The source made the active and inactive calls. The rule behind the calls is not given here. Where only a bound is given, the exact number is not on record here.

As for `O=C(NOC1CCCCO1)c1ccc2[nH]c(=O)c(CCCc3ccccc3)nc2c1` (configuration not stated), the outcome in series [1] was inactive.

For `O=C(NOC1CCCCO1)c1ccc2nc(CCCc3ccccc3)c(=O)[nH]c2c1` (configuration not stated), in series [1], the outcome was inactive.

For `O=C(NO)c1ccc2nc(CCCc3ccccc3)c(=O)[nH]c2c1`, the outcome in [1] was inactive.

In the case of `COC(=O)c1ccc2nc(CCCc3ccccc3)c(=O)[nH]c2c1`, the result in [1] was inactive.

As to `O=C(NO)c1ccc2[nH]c(=O)c(CCCc3ccccc3)nc2c1`, the Activity result is “Dose-dependent effect” in series [2]; “Non-toxic” in series [7]; “Dose-dependent effect” in [8]; “Dose-dependent effect” in series [9]; over 95% in series [10]; “Dose-dependent effect” in series [16]. In addition, the Activity result in [17] was “Dose-dependent effect”. In addition, the result in series [3], in series [4], in series [5], in series [6], in series [1] and in series [12] was Active. In addition, the outcome in [13], in series [14] and in series [15] was Active. Also, the result in series [11] was inactive.

Take `COC(=O)c1ccc2[nH]c(=O)c(CCCc3ccccc3)nc2c1`: the outcome in series [1] was inactive.

Values taken from ChEMBL document CHEMBL1154752, “Discovery of a new and efficient small molecule for neuronal differentiation from mesenchymal stem cell” (J Med Chem, 2009).
